27 molecules from ChEMBL document CHEMBL4673188, “Identification of 6-amino-1H-pyrazolo[3,4-d]pyrimidines with in vivo efficacy against visceral leishmaniasis” (RSC Med Chem, 2020) can be followed below.

Molecules are shown by their SMILES. pEC50: −log10 of the molar value.

The first data set deals with THP-1. Briefly: Cytotoxicity against human THP-1 cells incubated for 72 hrs by resazurin dye based assay. As to conditions: THP-1, 72 h. The class given is cell-based. On the technique in general: The colour change of resazurin is a common sign of viable cells or microbes.
Turning to `CCS(=O)(=O)N[C@H]1CC[C@H](Nc2ncc3c(CC(C)C)n[nH]c3n2)CC1`, the pEC50 is less than 4.30.

System in a further data set: not listed separately
Briefly: Kinetic aqueous solubility of compound in phosphate buffer at pH 7.4 incubated for 1 hr. The class given is physicochemical. As to conditions: read-out: Kinetic_solubility. Put shortly: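 10 mM DMSO stock diluted 20-fold into pH 7.4 phosphate buffered saline, equilibrated 1 h at room temperature, filtered; filtrate quantified by calibrated charged aerosol detection.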
Consider `CCS(=O)(=O)N[C@H]1CC[C@H](Nc2ncc3c(CC(C)C)n[nH]c3n2)CC1`, for which the solubility kinetic at 1 h is less than 1 µM.

System in another data set: not listed separately
Briefly: Intrinsic clearance in CD-1 mouse liver microsomes at 0.5 uM in presence of NADPH measured up to 30 mins by UPLC-MS/MS analysis. The class given is ADME, Microsome. Conditions: 0.5 h. Put shortly:
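Female CD1 mouse liver microsomes, test compound 0.5 μM; reaction started with excess NADPH (8 mg/mL in 50 mM potassium phosphate, pH 7.4). Aliquots at 0, 3, 6, 9, 15, 30 min quenched in acetonitrile, internal standard added, protein spun down; UPLC-MS/MS. Rate constant k from exponential decay of compound/internal standard peak-area ratio.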
For orientation: Microsomes from liver hold many membrane-bound enzymes, among them those of drug oxidation.
As to `COc1ccccc1-c1n[nH]c2nc(NC3CCN(c4ccc(Cl)nn4)CC3)ncc12`, the intrinsic clearance came out at 3.4 mL/min/g.
On the same count and under the same terms, under `O=C(Cc1ccc(F)cc1F)N1CCC(Nc2ncc3c(-c4ccccn4)n[nH]c3n2)CC1` stands 6.7 mL/min/g; under `O=C(Cc1ccc(F)c(F)c1)N1CCC(Nc2ncc3c(C4CCOCC4)n[nH]c3n2)CC1`, 3.1 mL/min/g.
Consider `Clc1ccc(N2CCC(Nc3ncc4c(N5CCOCC5)n[nH]c4n3)CC2)nn1`, for which the intrinsic clearance was 0.6 mL/min/g.
Turning to `COc1ccccc1-c1n[nH]c2nc(NC3CCN(C(=O)N4CCOCC4)CC3)ncc12`, the intrinsic clearance was 2 mL/min/g.
As to `COc1ccccc1-c1n[nH]c2nc(NC3CCN(C(=O)OCc4ccccc4)CC3)ncc12`, the intrinsic clearance is 9 mL/min/g.
As to `CC(C)Cc1n[nH]c2nc(NC3CCN(C(=O)Cc4ccc(Cl)cc4Cl)CC3)ncc12`, the intrinsic clearance turned out to be 30 mL/min/g.
For the molecule `Cn1nccc1-c1n[nH]c2nc(NC3CCN(C(=O)Cc4ccc(F)cc4F)CC3)ncc12`, the intrinsic clearance is 3.3 mL/min/g.
For `O=C(CC1CC1)N1CCC(Nc2ncc3c(C4CCOCC4)n[nH]c3n2)CC1`, the intrinsic clearance was 0.8 mL/min/g.
On to `CCS(=O)(=O)N[C@H]1CC[C@H](Nc2ncc3c(CC(C)C)n[nH]c3n2)CC1`, for which the intrinsic clearance was 27 mL/min/g.
The same measure, in the same setting: under `O=C(Cc1ccc(F)cc1F)N1CCC(Nc2ncc3c(C4CC4)n[nH]c3n2)CC1` stands 5 mL/min/g; under `O=C(Cc1ccc(F)c(F)c1)N1CCC(Nc2ncc3c(N4CCOCC4)n[nH]c3n2)CC1`, 1.6 mL/min/g; under `CCOC(=O)N1CCC(Nc2ncc3c(-c4ccccc4OC)n[nH]c3n2)CC1`, 14 mL/min/g.
On to `O=C(Cc1ccc(F)cc1F)N1CCC(Nc2ncc3c(-c4ccccc4)n[nH]c3n2)CC1`, for which the intrinsic clearance came out at 7.2 mL/min/g.
In the case of `O=C(Cc1ccc(F)cc1F)N1CCC(Nc2ncc3c(N4CCOCC4)n[nH]c3n2)CC1`, the intrinsic clearance stood at 2 mL/min/g.
In the case of `O=C(Cc1ccc(F)cc1F)N1CCC(Nc2ncc3c(CN4CCOCC4)n[nH]c3n2)CC1`, the intrinsic clearance is less than 0.5 mL/min/g.
For `O=C(Cc1ccc(F)cc1F)N1CCC(Nc2ncc3c(C4CCOCC4)n[nH]c3n2)CC1`, the intrinsic clearance stood at 0.5 mL/min/g.
Same read-out and setting: under `COc1ccccc1-c1n[nH]c2nc(NC3CCN(S(=O)(=O)CCC(F)(F)F)CC3)ncc12` stands 14 mL/min/g; under `CC(C)Cc1n[nH]c2nc(NC3CCN(C(=O)c4ccccc4)CC3)ncc12`, 7 mL/min/g.
Still for that read-out and setting: under `CC(C)Cc1n[nH]c2nc(NC3CCN(C(=O)Cc4ccccc4)CC3)ncc12` stands 18 mL/min/g; under `COc1ccccc1-c1n[nH]c2nc(NC3CCN(C(=O)Cc4ccc(F)cc4F)CC3)ncc12`, 5 mL/min/g.
Consider `CC(C)(C)Cc1n[nH]c2nc(NC3CCN(C(=O)Cc4ccc(F)cc4F)CC3)ncc12`, for which the intrinsic clearance came out at 22 mL/min/g.
Same read-out and setting: the figure for `COc1ncccc1-c1n[nH]c2nc(NC3CCN(C(=O)Cc4ccc(F)cc4F)CC3)ncc12` is 15 mL/min/g; for `CC(C)Cc1n[nH]c2nc(NC3CCN(C(=O)Cc4ccc(F)cc4F)CC3)ncc12` it is 12 mL/min/g.
The same measure, in the same setting: the figure for `COc1ccccc1-c1n[nH]c2nc(NC3CCN(C(=O)CC4CC4)CC3)ncc12` is 1.6 mL/min/g; for `CC(C)Cc1n[nH]c2nc(NC3CCN(S(=O)(=O)Cc4ccccc4)CC3)ncc12` it is greater than 50 mL/min/g; for `COc1ccccc1-c1n[nH]c2nc(NC3CCN(C(=O)Cc4ccc(F)c(F)c4)CC3)ncc12` it is 6.3 mL/min/g.

System in a further data set: not listed separately
The data set can be described thus: AUC (0 to T last) in rat at 10 mg/kg. The class given is ADME, organism-based. Also on record: dose 10 mg/kg. Conditions: in vivo.
For `O=C(Cc1ccc(F)c(F)c1)N1CCC(Nc2ncc3c(N4CCOCC4)n[nH]c3n2)CC1`, the AUC(0-t) is 448 ng·h/mL.

What is called pEC50 is the EC50 on a negative log10 scale, so that one unit is a factor of ten. A low value points to a high EC50. What is called AUC(0-t) is exposure summed from dosing to a finite time, without extrapolation to infinity. Low values mean low exposure, high ones high exposure.
